# Source: ChEMBL document CHEMBL1140923, “Discovery of imidazo[1,2-b]thiazole derivatives as novel SIRT1 activators” (J Med Chem, 2009)
# Active and inactive are the calls of the source. The calls are words filed in the database; no cut-off is given here.
# Legend:
# [1] = biological target: T1, Muscarinic acetylcholine receptor M1 (Homo sapiens, UniProt P11229); experiment: Inhibition of muscarinic M1 receptor
# T1 sequence (P11229 whole entry): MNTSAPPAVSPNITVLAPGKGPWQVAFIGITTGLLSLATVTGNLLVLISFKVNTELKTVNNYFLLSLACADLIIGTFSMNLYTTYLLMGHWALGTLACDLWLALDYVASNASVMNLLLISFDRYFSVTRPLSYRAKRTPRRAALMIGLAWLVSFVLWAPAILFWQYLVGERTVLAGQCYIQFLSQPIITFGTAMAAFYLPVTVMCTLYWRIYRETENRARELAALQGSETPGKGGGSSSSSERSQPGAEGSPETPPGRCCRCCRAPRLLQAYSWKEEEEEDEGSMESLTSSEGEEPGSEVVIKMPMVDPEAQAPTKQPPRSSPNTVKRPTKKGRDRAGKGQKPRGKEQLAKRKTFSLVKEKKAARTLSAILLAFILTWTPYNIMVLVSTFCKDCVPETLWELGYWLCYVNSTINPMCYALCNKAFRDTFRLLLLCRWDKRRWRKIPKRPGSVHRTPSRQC
# [2] = test system: Mus musculus; experiment: Toxicity in diet-induced obesity C57BL/6 mouse model assessed as hemoglobin at 100 mg/kg, po daily once for 10 weeks; format: organism-based; set-up: dose 100 mg/kg, route oral; settings: in vivo, 1680 h
# Method in brief: (§1)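 Male C57BL/6 mice were fed a 60%-fat diet from 9 weeks of age until about 40 g, in groups of 6-10. They were dosed by oral gavage once daily in 2% HPMC + 0.2% DOSS, with 29 at 100 mg/kg and rosiglitazone at 5 mg/kg, alongside vehicle groups on lean and high-fat diet. Fed glucose was read at weeks 2, 4, 6, 8 and 10. Clinical chemistry and hematology were also measured. Analysis by ANOVA.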
# [3] = test system: Mus musculus; experiment: Toxicity in diet-induced obesity C57BL/6 mouse model assessed as red blood count at 100 mg/kg, po daily once for 10 weeks; format: organism-based; set-up: dose 100 mg/kg, route oral; settings: in vivo, 1680 h; method in brief: as §1
# [4] = biological target: Cytochrome P450 2C19 (Homo sapiens, UniProt P33261); experiment: Inhibition of CYP2C19 at 25 uM; format: ADME
# Method in brief: (§2)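 Inhibition of CYP isozymes was tested up to a highest concentration of 25 µM.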
# [5] = Inhibition of sodium channel site 2
# [6] = test system: Mus musculus; experiment: Antidiabetic activity in ob/ob mouse model assessed as reduction of fasting blood glucose level at 100 mg/kg, po daily once after 1 week relative to control; format: functional, organism-based; set-up: dose 100 mg/kg
# Method in brief: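 ob/ob mice received at 6 weeks of age were kept on a 60%-fat diet from at least 1 week before the study. They were sorted by body weight and glucose, then gavaged once daily with 100 mg/kg or vehicle (2% HPMC + 0.2% DOSS). Fasting blood glucose was measured. Analysis by one-way ANOVA with Dunnett's test.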
# [7] = biological target: T2, Alpha-2A adrenergic receptor (Homo sapiens, UniProt P08913); experiment: Inhibition of adrenergic alpha2A receptor
# T2 sequence (P08913 whole entry): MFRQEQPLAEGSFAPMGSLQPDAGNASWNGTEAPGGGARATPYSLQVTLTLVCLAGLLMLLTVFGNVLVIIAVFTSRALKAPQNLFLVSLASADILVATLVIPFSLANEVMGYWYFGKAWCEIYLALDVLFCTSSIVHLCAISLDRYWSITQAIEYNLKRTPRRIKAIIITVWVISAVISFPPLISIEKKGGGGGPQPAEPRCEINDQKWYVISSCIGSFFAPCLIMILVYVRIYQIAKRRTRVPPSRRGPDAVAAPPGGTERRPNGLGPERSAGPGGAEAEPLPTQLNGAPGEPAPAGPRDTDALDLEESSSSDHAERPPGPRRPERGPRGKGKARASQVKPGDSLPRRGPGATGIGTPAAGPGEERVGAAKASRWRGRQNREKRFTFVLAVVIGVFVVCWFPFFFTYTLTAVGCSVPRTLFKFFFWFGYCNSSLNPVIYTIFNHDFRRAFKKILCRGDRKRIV
# [8] = test system: Salmonella typhimurium; experiment: Mutagenic activity in Salmonella Typhimurium TA100 in absence of S9 activation; format: toxicity, organism-based; settings: salmonella enterica subsp. enterica serovar typhimurium
# [9] = biological target: Cytochrome P450 2D6 (Homo sapiens, UniProt P10635); experiment: Inhibition of CYP2D6 at 25 uM; format: ADME; method in brief: as §2
# [10] = Oral bioavailability in Sprague-Dawley rat at 100 mg/kg; format: ADME, organism-based; settings: in vivo
# Method in brief: (§3)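 Male Sprague-Dawley rats (250 g, 3 per dose group) received 100 mg/kg by oral gavage in 2% HPMC + 0.2% DOSS, or 10 mg/kg iv by tail vein in 10% ethanol/40% PEG/50% H2O. Blood was drawn at 0.033-24 h postdose for drug levels.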
# [11] = AUC in Sprague-Dawley rat at 100 mg/kg, po or 10 mg/kg, iv; format: ADME, organism-based; settings: plasma; method in brief: as §3
# [12] = test system: Mus musculus; experiment: Antidiabetic activity in C57BL/6 mouse assessed as overt sign of hypoglycemia at 100 mg/kg, po daily once after 10 weeks; format: functional, organism-based; set-up: dose 100 mg/kg
# Method in brief: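 Lean chow-fed mice were dosed 100 mg/kg po daily in 2% HPMC + 0.2% DOSS for 10 weeks and watched for overt hypoglycemia.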
# [13] = test system: Mus musculus; experiment: Toxicity in diet-induced obesity C57BL/6 mouse model assessed as hematocrit at 100 mg/kg, po daily once for 10 weeks; format: organism-based; set-up: dose 100 mg/kg, route oral; settings: in vivo, 1680 h; method in brief: as §1
# [14] = test system: Mus musculus; experiment: Antidiabetic activity in diet-induced obesity C57BL/6 mouse model assessed as reduction of fed blood glucose level at 100 mg/kg, po daily once for 1 week after 10 weeks; format: functional; set-up: scale not given: the % may be the effect or the level left; method in brief: as §1
# Sequence of Cytochrome P450 2D6 (P10635 whole entry): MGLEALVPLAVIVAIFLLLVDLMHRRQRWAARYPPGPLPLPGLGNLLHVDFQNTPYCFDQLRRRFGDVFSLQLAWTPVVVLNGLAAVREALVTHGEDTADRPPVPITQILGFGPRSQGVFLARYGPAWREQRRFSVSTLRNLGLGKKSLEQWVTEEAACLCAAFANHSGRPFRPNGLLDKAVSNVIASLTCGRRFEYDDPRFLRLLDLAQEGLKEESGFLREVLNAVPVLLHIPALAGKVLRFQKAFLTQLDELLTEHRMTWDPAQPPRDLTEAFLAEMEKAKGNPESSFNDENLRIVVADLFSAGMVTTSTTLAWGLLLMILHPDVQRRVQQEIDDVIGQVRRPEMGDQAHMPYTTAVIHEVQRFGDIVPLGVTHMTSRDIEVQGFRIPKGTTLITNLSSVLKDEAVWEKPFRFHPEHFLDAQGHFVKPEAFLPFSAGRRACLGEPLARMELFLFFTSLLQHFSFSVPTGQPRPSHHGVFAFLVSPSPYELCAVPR
# Sequence of Cytochrome P450 2C19 (P33261 whole entry): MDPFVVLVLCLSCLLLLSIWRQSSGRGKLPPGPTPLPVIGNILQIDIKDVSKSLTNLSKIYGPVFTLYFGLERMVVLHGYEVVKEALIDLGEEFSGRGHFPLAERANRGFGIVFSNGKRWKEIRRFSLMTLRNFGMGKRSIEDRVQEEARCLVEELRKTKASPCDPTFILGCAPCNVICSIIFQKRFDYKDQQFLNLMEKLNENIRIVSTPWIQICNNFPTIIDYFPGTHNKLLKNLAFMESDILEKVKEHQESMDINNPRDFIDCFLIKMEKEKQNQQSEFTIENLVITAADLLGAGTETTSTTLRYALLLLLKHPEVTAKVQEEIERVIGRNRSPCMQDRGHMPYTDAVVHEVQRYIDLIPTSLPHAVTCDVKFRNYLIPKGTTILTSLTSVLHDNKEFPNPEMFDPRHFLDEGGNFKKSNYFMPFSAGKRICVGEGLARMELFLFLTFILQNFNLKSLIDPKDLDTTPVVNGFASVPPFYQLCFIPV
compound,measurement,setting,value
O=C(Nc1ccccc1-c1cn2c(CN3CCNCC3)csc2n1)c1cnc2ccccc2n1,IC50,[1],8.02 µM
same,Activity,[2],Active
same,Activity,[3],Active
same,Activity,[4],Not Active
same,IC50,[5],3.37 µM
same,Activity,[6],Active
same,IC50,[7],2.83 µM
same,Activity,[8],Non-toxic
same,Activity,[9],Not Active
same,bioavailability,[10],25%
same,AUC,[11],3700 ng·h/mL
same,Activity,[12],inactive
same,Activity,[13],Active
same,Activity,[14],15%
